Results from ChEMBL document CHEMBL5724801, “EUbOPEN Chemogenomics Library - Multiplex” (2024).
“And” between values parts separate entries of the source, which are not always exact repeats. Equal entries are not always repeated.

Tested on: HEK-293T
Test: Multiplex assay against HEK293T
Format: toxicity, cell-based
Settings: human, 12 h, 1 µM, compound concentration 1 uM
Outline: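 Per cents of healthy-nucleus cells form the tubulin, mitochondrial-mass and membrane-permeability phenotype values. Live cells were stained at seeding with Hoechst33342, BioTracker Green Microtubule Cytoskeleton Dye, MitoTracker Red and Annexin V Alexa Fluor 680. After compound addition they were imaged on a CQ1 microscope at 37°C and 5% CO2, and CellPathfinder machine-learning gating split them into Hoechst high-intensity objects or normal cells, normal cells into healthy, pyknosed or fragmented nuclei, and pyknosed cells into mitotic or apoptotic.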

Row | SMILES | Population Apoptotic (%) | Population Healthy Nuclei (%) | Population Hoechst High Intensity Objects (%) | Population Membrane Permeable-Phenotype (%) | Population Mitochondria Different-Phenotype (%) | Population Mitotic Cells (%) | Population Normal (%) | Population Pyknosed Nuclei (%) | Population Tubulin-Different-Phenotype (%) | Total Cell Count
1 | Cc1ccc(C(C)(O)c2nc3ccccc3s2)c(C)c1 (stereo unspecified) | 30% and 41% | 72% and 79% | 4% and 5% | 1% and 0% | 36% and 63% | 70% and 58% | 95% and 94% | 8% and 16% | 30% and 25% | 483 and 308
2 | O=C(NCCNCC(O)COc1ccc(O)cc1)N1CCOCC1.O=C(NCCNCC(O)COc1ccc(O)cc1)N1CCOCC1.O=C(O)/C=C/C(=O)O (stereo unspecified) [XAMOTEROL FUMARATE] | 39% and 60% | 79% and 76% | 4% and 14% | 0% | 39% and 57% | 60% and 39% | 95% and 85% | 14% and 17% | 26% and 21% | 339 and 271

Same assay, conditions: human, 12 h, 1 µM, compound concentration 1 uM

Row | SMILES | Population Fragmented Nuclei (%)
3 | O=C(NCCNCC(O)COc1ccc(O)cc1)N1CCOCC1.O=C(NCCNCC(O)COc1ccc(O)cc1)N1CCOCC1.O=C(O)/C=C/C(=O)O (stereo unspecified) [XAMOTEROL FUMARATE] | 5

Same assay, conditions: human, 12 h, 10 µM, compound concentration 10 uM

Row | SMILES | Population Apoptotic (%) | Population Fragmented Nuclei (%) | Population Healthy Nuclei (%) | Population Hoechst High Intensity Objects (%) | Population Membrane Permeable-Phenotype (%) | Population Mitochondria Different-Phenotype (%) | Population Mitotic Cells (%) | Population Normal (%) | Population Pyknosed Nuclei (%) | Population Tubulin-Different-Phenotype (%)
4 | Cc1ccc(C(C)(O)c2nc3ccccc3s2)c(C)c1 (stereo unspecified) | 56% and 36% | 5% and 7% | 82% and 78% | 8% and 7% | 0 | 62% and 72% | 43% and 63% | 91% and 92% | 12% and 13% | 44% and 25%
5 | O=C(NCCNCC(O)COc1ccc(O)cc1)N1CCOCC1.O=C(NCCNCC(O)COc1ccc(O)cc1)N1CCOCC1.O=C(O)/C=C/C(=O)O (stereo unspecified) [XAMOTEROL FUMARATE] | 35% and 29% | 7% and 4% | 83% and 86% | 6% and 5% | 0 | 39% and 62% | 65% and 70% | 93% and 94% | 8% and 9% | 19% and 23%

Same assay, conditions: human, 12 h, 10 µM, compound concentration 10 uM

Row | SMILES | Total Cell Count
6 | Cc1ccc(C(C)(O)c2nc3ccccc3s2)c(C)c1 (stereo unspecified) | 412 and 318
7 | O=C(NCCNCC(O)COc1ccc(O)cc1)N1CCOCC1.O=C(NCCNCC(O)COc1ccc(O)cc1)N1CCOCC1.O=C(O)/C=C/C(=O)O (stereo unspecified) [XAMOTEROL FUMARATE] | 499 and 406

Same assay, conditions: human, 24 h, 1 µM, compound concentration 1 uM

Row | SMILES | Population Apoptotic (%) | Population Fragmented Nuclei (%) | Population Healthy Nuclei (%) | Population Hoechst High Intensity Objects (%) | Population Membrane Permeable-Phenotype (%) | Population Mitochondria Different-Phenotype (%) | Population Mitotic Cells (%) | Population Normal (%) | Population Pyknosed Nuclei (%) | Population Tubulin-Different-Phenotype (%)
8 | Cc1ccc(C(C)(O)c2nc3ccccc3s2)c(C)c1 (stereo unspecified) | 26% and 32% | 18% and 6% | 73% and 85% | 3% | 1% and 0% | 15% and 36% | 73% and 67% | 96% | 8% and 7% | 11% and 16%
9 | O=C(NCCNCC(O)COc1ccc(O)cc1)N1CCOCC1.O=C(NCCNCC(O)COc1ccc(O)cc1)N1CCOCC1.O=C(O)/C=C/C(=O)O (stereo unspecified) [XAMOTEROL FUMARATE] | 26% and 45% | 8% and 9% | 78% and 80% | 6% and 13% | 0% | 18% and 38% | 73% and 54% | 93% and 86% | 12% and 10% | 17% and 15%

Same assay, conditions: human, 24 h, 1 µM, compound concentration 1 uM

Row | SMILES | Total Cell Count
10 | Cc1ccc(C(C)(O)c2nc3ccccc3s2)c(C)c1 (stereo unspecified) | 645 and 447
11 | O=C(NCCNCC(O)COc1ccc(O)cc1)N1CCOCC1.O=C(NCCNCC(O)COc1ccc(O)cc1)N1CCOCC1.O=C(O)/C=C/C(=O)O (stereo unspecified) [XAMOTEROL FUMARATE] | 475 and 366

Same assay, conditions: human, 24 h, 10 µM, compound concentration 10 uM

Row | SMILES | Population Apoptotic (%) | Population Fragmented Nuclei (%) | Population Healthy Nuclei (%) | Population Hoechst High Intensity Objects (%) | Population Membrane Permeable-Phenotype (%) | Population Mitochondria Different-Phenotype (%) | Population Mitotic Cells (%) | Population Normal (%) | Population Pyknosed Nuclei (%) | Population Tubulin-Different-Phenotype (%)
12 | Cc1ccc(C(C)(O)c2nc3ccccc3s2)c(C)c1 (stereo unspecified) | 28% and 36% | 6% and 10% | 82% and 78% | 8% and 6% | 0 | 42% and 63% | 71% and 63% | 91% and 93% | 11% and 10% | 34% and 23%
13 | O=C(NCCNCC(O)COc1ccc(O)cc1)N1CCOCC1.O=C(NCCNCC(O)COc1ccc(O)cc1)N1CCOCC1.O=C(O)/C=C/C(=O)O (stereo unspecified) [XAMOTEROL FUMARATE] | 21% and 33% | 9% and 7% | 79% and 85% | 5% and 4% | 0 | 25% and 42% | 78% and 66% | 94% and 95% | 11% and 7% | 12% and 17%

Same assay, conditions: human, 24 h, 10 µM, compound concentration 10 uM

Row | SMILES | Total Cell Count
14 | Cc1ccc(C(C)(O)c2nc3ccccc3s2)c(C)c1 (stereo unspecified) | 487 and 379
15 | O=C(NCCNCC(O)COc1ccc(O)cc1)N1CCOCC1.O=C(NCCNCC(O)COc1ccc(O)cc1)N1CCOCC1.O=C(O)/C=C/C(=O)O (stereo unspecified) [XAMOTEROL FUMARATE] | 632 and 542

Same assay, conditions: human, 48 h, 1 µM, compound concentration 1 uM

Row | SMILES | Population Apoptotic (%) | Population Fragmented Nuclei (%) | Population Healthy Nuclei (%) | Population Hoechst High Intensity Objects (%) | Population Membrane Permeable-Phenotype (%) | Population Mitochondria Different-Phenotype (%) | Population Mitotic Cells (%) | Population Normal (%) | Population Pyknosed Nuclei (%) | Population Tubulin-Different-Phenotype (%)
16 | Cc1ccc(C(C)(O)c2nc3ccccc3s2)c(C)c1 (stereo unspecified) | 17% and 34% | 20% and 13% | 73% and 78% | 2% and 3% | 1% | 15% and 22% | 82% and 65% | 97% and 96% | 5% and 8% | 12% and 11%
17 | O=C(NCCNCC(O)COc1ccc(O)cc1)N1CCOCC1.O=C(NCCNCC(O)COc1ccc(O)cc1)N1CCOCC1.O=C(O)/C=C/C(=O)O (stereo unspecified) [XAMOTEROL FUMARATE] | 21% and 41% | 14% and 11% | 77% and 81% | 2% and 4% | 2% and 0% | 11% and 18% | 78% and 58% | 97% and 95% | 7% and 6% | 9% and 10%

Same assay, conditions: human, 48 h, 1 µM, compound concentration 1 uM

Row | SMILES | Total Cell Count
18 | Cc1ccc(C(C)(O)c2nc3ccccc3s2)c(C)c1 (stereo unspecified) | 964 and 621
19 | O=C(NCCNCC(O)COc1ccc(O)cc1)N1CCOCC1.O=C(NCCNCC(O)COc1ccc(O)cc1)N1CCOCC1.O=C(O)/C=C/C(=O)O (stereo unspecified) [XAMOTEROL FUMARATE] | 918 and 526

Same assay, conditions: human, 48 h, 10 µM, compound concentration 10 uM

Row | SMILES | Population Apoptotic (%) | Population Fragmented Nuclei (%) | Population Healthy Nuclei (%) | Population Hoechst High Intensity Objects (%) | Population Membrane Permeable-Phenotype (%) | Population Mitochondria Different-Phenotype (%) | Population Mitotic Cells (%) | Population Normal (%) | Population Pyknosed Nuclei (%) | Population Tubulin-Different-Phenotype (%)
20 | Cc1ccc(C(C)(O)c2nc3ccccc3s2)c(C)c1 (stereo unspecified) | 33% and 50% | 14% and 13% | 76% and 80% | 2% and 3% | 0% and 1% | 28% and 33% | 66% and 50% | 97% and 96% | 9% and 5% | 18% and 13%
21 | O=C(NCCNCC(O)COc1ccc(O)cc1)N1CCOCC1.O=C(NCCNCC(O)COc1ccc(O)cc1)N1CCOCC1.O=C(O)/C=C/C(=O)O (stereo unspecified) [XAMOTEROL FUMARATE] | 17% and 25% | 15% and 16% | 79% and 77% | 0% and 2% | 1% and 0% | 13% and 16% | 82% and 74% | 99% and 97% | 5% | 6% and 10%

Same assay, conditions: human, 48 h, 10 µM, compound concentration 10 uM

Row | SMILES | Total Cell Count
22 | Cc1ccc(C(C)(O)c2nc3ccccc3s2)c(C)c1 (stereo unspecified) | 713 and 508
23 | O=C(NCCNCC(O)COc1ccc(O)cc1)N1CCOCC1.O=C(NCCNCC(O)COc1ccc(O)cc1)N1CCOCC1.O=C(O)/C=C/C(=O)O (stereo unspecified) [XAMOTEROL FUMARATE] | 1116 and 827
